Laboratory results from ChEMBL document CHEMBL1145087 (J Med Chem, 2003).

Columns and labels:
Glucocorticoid receptor [1] = biological target: T1, Glucocorticoid receptor (Homo sapiens, UniProt P04150)
T1 sequence (P04150 whole entry): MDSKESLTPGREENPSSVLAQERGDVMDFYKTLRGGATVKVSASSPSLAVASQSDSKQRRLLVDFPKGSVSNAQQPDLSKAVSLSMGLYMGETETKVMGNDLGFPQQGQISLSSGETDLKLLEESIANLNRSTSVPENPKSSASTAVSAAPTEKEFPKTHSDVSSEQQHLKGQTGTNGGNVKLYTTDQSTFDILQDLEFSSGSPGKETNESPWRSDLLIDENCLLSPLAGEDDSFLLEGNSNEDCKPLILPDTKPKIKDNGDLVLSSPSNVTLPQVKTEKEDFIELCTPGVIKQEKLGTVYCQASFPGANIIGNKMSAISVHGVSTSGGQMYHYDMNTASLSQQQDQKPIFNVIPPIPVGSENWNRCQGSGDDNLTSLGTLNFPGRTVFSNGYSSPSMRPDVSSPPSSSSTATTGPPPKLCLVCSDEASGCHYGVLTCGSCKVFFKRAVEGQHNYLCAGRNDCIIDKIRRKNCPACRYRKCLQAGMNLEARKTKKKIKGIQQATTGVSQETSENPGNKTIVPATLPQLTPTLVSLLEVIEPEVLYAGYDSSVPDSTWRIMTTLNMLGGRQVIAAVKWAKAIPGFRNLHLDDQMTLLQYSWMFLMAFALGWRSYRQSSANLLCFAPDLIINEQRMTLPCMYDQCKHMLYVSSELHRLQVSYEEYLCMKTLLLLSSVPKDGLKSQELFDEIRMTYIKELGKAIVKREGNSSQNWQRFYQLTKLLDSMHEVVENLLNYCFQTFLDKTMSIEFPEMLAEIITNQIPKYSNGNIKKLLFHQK

Homo sapiens [2] = organism: Homo sapiens; test: Relative potency for human glucocorticoid and progesterone receptors
Progesterone receptor [3] = biological target: T2, Progesterone receptor (Homo sapiens, UniProt P06401); test: Agonistic activity against human progesterone receptor in T47D breast cancer cells; assay type: functional, cell-based
T2 sequence (P06401 whole entry): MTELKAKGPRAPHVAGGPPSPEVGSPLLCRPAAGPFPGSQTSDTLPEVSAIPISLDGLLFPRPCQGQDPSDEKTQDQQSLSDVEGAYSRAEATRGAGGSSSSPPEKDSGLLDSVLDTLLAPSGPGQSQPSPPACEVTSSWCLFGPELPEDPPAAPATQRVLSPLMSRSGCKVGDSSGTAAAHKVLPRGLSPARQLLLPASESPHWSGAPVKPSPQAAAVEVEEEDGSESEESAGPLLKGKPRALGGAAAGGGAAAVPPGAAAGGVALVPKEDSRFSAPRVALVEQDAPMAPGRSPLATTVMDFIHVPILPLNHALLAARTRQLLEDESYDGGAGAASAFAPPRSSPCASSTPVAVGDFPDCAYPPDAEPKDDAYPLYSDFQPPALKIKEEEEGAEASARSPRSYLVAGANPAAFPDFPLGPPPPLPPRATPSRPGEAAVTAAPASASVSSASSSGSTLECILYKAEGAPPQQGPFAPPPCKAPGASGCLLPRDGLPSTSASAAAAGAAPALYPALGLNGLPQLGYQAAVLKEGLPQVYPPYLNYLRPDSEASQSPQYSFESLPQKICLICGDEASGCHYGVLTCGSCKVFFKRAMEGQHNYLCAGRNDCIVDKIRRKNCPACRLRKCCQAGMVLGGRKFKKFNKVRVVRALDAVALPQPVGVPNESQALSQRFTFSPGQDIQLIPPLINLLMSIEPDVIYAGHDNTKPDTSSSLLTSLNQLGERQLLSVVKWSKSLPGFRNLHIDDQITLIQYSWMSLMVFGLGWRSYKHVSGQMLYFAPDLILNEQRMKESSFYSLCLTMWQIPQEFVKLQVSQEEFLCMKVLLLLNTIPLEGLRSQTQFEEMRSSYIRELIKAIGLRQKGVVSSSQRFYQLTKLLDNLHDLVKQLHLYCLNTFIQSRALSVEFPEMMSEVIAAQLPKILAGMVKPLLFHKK

Homo sapiens [4] = organism: Homo sapiens; test: Relative potency for human mineralocorticoid and progesterone receptors
Glucocorticoid receptor [5] = biological target: T1, Glucocorticoid receptor; test: Inhibition of Dexamethasone binding to human glucocorticoid receptor expressed in baculovirus […] cells
[6] = biological target: T3, Progesterone receptor (Homo sapiens) (UniProt P06401); test: Percent agonistic effect towards human progesterone receptor in T47D breast cancer cells; assay type: functional, cell-based
T3 sequence (whole entry): T2 sequence (P06401 whole entry)

Homo sapiens [7] = organism: Homo sapiens; test: Relative potency for human estrogen and progesterone receptors
Progesterone receptor [8] = biological target: T2, Progesterone receptor; test: Agonistic activity against human progesterone receptor in CV-1 cells; assay type: functional, cell-based
Androgen receptor [9] = biological target: T4, Androgen receptor (Homo sapiens, UniProt P10275); test: biochemical
T4 sequence (P10275 whole entry): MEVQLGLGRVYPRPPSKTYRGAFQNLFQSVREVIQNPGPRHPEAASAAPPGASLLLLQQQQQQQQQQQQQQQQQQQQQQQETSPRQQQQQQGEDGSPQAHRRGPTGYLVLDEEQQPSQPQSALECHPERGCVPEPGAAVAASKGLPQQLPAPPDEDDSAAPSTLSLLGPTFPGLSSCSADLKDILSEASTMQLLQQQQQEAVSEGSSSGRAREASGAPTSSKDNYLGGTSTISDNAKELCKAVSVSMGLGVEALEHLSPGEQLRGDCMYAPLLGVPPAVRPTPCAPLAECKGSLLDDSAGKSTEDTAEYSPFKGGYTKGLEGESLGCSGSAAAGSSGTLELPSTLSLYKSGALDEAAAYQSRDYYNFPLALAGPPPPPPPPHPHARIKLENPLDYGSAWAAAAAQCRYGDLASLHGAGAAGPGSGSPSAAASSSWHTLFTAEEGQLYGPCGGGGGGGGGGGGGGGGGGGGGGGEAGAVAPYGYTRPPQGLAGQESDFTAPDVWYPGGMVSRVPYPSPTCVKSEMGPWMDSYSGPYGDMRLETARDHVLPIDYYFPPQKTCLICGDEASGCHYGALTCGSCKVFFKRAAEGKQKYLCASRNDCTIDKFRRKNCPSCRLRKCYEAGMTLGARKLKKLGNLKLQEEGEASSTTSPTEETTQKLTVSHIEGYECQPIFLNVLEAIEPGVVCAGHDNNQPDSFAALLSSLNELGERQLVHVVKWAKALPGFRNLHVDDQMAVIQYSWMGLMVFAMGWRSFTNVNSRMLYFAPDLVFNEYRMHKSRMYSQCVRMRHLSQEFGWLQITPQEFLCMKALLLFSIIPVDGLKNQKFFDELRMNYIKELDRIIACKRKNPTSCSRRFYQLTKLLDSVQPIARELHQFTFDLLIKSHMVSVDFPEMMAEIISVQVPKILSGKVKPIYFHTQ

Progesterone receptor [10] = biological target: T2, Progesterone receptor; test: Binding affinity towards human progesterone receptor A isoform using progesterone as radioligand
Estrogen receptor [11] = biological target: T5, Estrogen receptor (Homo sapiens, UniProt Q92731+P03372); test: Antagonistic efficacy against human estrogen receptor; assay type: functional
Method in brief: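 Cotransfection LUC reporter assay for hER. Antagonist efficacy is the % maximal inhibition of a standard agonist (estradiol is the reference agonist for hER) applied at its EC50.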

Homo sapiens [12] = organism: Homo sapiens; test: Relative potency for human androgen and progesterone receptors
[13] = biological target: T3, Progesterone receptor (Homo sapiens); test: Percent agonistic effect towards human progesterone receptor in CV-1 cells; assay type: functional, cell-based
Estrogen receptor [14] = biological target: T5, Estrogen receptor
Androgen receptor [15] = biological target: T4, Androgen receptor

`CC1=CC(C)(C)Nc2ccc3c(c21)/C(=C/c1ccco1)Oc1ccc(F)cc1-3` was tested. Which IC50 (Glucocorticoid receptor [1]) did it give?
The IC50 was 109 nM.

What about the Ratio (Homo sapiens [2]) of the same compound?
Its Ratio is 64.

What about the EC50 (Progesterone receptor [3]) of the same compound?
The EC50 was 21 nM.

What about the Ratio (Homo sapiens [4]) of the same compound?
Its Ratio is > 1000.

What about the Ki (Glucocorticoid receptor [5]) of the same compound?
The Ki was 140 nM.

What about the Efficacy [6] of the same compound?
The Efficacy was 64%.

And the Ratio (Homo sapiens [7])?
The Ratio was 749.

And the EC50 (Progesterone receptor [8])?
The EC50 was 1.7 nM.

And the Ki (Androgen receptor [9])?
The Ki was > 1000 nM.

And the Ki (Progesterone receptor [10])?
Its Ki is 4.7 nM.

And the Efficacy (Estrogen receptor [11])?
Its Efficacy is 51%.

What about the Ratio (Homo sapiens [12]) of the same compound?
The Ratio was 152.

What about the Efficacy [13] of the same compound?
The Efficacy was 138%.

What about the IC50 (Estrogen receptor [14]) of the same compound?
Its IC50 is 1273 nM.

What about the IC50 (Androgen receptor [15]) of the same compound?
The IC50 was 258 nM.
